Screening results deposited in PubChem BioAssay by The Scripps Research Institute Molecular Screening Center.
TAAR1 antagonist: human TAAR1 antagonism; Q96RJ0; CHO RD-HGA16 TAAR1, Fluo-8 calcium fluorescence, antagonist; inhibition, % at 3 µM; hit rate 1.5% among 360,000; AID 624466;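 active means inhibition above a per-plate cutoff, the mean inhibition of test compounds on that plate plus 3 SD, cut at about 49% in these data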;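 further: 0% = DMSO plus EC80 beta-PEA response and 100% = DMSO alone without agonist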
Target sequence (Q96RJ0 whole entry, looked up): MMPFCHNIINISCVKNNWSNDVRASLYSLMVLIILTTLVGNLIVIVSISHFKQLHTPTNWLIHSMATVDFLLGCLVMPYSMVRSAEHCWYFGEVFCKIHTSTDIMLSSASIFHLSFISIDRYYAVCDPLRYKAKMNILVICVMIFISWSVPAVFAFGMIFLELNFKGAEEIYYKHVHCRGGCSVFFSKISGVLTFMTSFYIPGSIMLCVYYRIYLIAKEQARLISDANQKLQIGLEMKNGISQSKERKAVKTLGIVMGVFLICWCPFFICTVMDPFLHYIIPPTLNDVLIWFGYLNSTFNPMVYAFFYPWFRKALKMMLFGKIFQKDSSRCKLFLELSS
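Test system: RD-HGA16 CHO cells with stable hTAAR1 and Gα16 / Probe or stimulus: EC80 β-phenethylamine stimulus / Times: seeding 17-24 h prior, 75-min 37 °C, 30-min RT dye loading / Detection: Fluo-8 calcium-sensitive fluorescence / Read-out basis: % inhibition scaled between DMSO and EC80 PEA controls / Repeats: singlicate, one well per test compound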
OX1R antag-1: blocks the human orexin 1 receptor. O43613. OX1R-expressing cells, FRET antagonist read-out. inhibition, % at 6.6 µM. hit rate 1.8% among 330,000. AID 485270; in the data active means inhibition mostly above about 38%, no sharp cut-off; inactive means mostly below about 40%;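 further: 0% = agonist challenge alone and 100% = reference antagonist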
Target sequence (O43613 whole entry, looked up): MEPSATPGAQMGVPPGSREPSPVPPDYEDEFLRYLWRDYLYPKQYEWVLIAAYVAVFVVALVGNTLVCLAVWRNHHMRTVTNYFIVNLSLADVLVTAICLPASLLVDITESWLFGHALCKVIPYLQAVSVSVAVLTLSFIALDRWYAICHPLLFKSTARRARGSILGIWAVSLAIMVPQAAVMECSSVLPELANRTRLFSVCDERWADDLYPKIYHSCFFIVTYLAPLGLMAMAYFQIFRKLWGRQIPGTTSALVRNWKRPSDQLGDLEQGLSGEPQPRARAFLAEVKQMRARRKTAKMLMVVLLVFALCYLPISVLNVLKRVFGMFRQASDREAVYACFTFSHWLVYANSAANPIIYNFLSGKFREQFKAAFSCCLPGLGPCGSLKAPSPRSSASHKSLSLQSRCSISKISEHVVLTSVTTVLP
GalR3 antag: blocks the human galanin receptor 3; HEK293 GalR3-CNG cAMP membrane potential fluorescence; galR3 body fused to GalR1 C-terminus; inhibition, % at 3 µM; hit rate 0.44% among 360,000;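 active means inhibition above the screen-wide average plus 3 SD, cut at about 13% in these data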;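 further: forskolin and galanin both at EC90 stimulate the cells; cAMP rise reported by CNG channel membrane potential dye signal; 0% = forskolin plus galanin with DMSO and 100% = forskolin alone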
TAAR1 agonist: human TAAR1 agonism; hit rate 0.99% among 360,000; activation, % at 3 µM; Q96RJ0; AID 624467; CHO RD-HGA16 TAAR1, Fluo-8 calcium fluorescence; vehicle wells 0%, saturating PEA agonist 100%;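 active means activation above the mean activation of all test compounds in the run plus 3 SD, cut at about 38% in these data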
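System: CHO-derived RD-HGA16 cells with stable Gα16 and human TAAR1 / Times: 17-24 h plating, Fluo-8 75 min 37 °C, 30 min RT / Technique: calcium-sensitive Fluo-8 signal, excitation 470-495, emission 515-575 nm / Measure: % activation relative to PEA EC100 response / Benchmarks: DMSO and PEA EC100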
OX1R antag-2: antagonists of human orexin 1 receptor | O43613 | CHO/OX1R cells, Fluo-8 calcium fluorescence, orexin A | inhibition, % at 5 µM | hit rate 0.43% among 330,000 | AID 434989;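 active means inhibition above its plate's threshold, mean inhibition of all tested compounds on the plate plus 3 SD, cut at about 37% in these data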;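 further: 0% = orexin A challenge wells and 100% = SB-334867-A antagonist wells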
CHO parental Ca: signal in parental CHO cells, OX1R antagonist counter-screen; hit rate 0.63% among 330,000; parental CHO-K1, ATP-induced calcium, Fluo-8 fluorescence; inhibition, % at 5.6 µM; AID 463079;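 active means inhibition above that plate's mean sample inhibition plus 3 SD, cut at about 26% in these data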;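 further: 0% = ATP-challenged DMSO wells and 100% = DMSO wells without ATP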
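Assay system: parental CHO cells; Read-out basis: percent inhibition of ATP-evoked calcium rise, normalized to controls; Benchmarks: ATP and no-ATP DMSO wells; Compound dosing: single nominal dose of 5.6 µM per compound; Signal: Fluo-8 calcium dye fluorescence; Also added: ATP as calcium-mobilizing challenge; Repeats: singlicate.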
Numbers without * were called inactive; . = not tested or not shown. Most compounds without a hit are left out; they make up all but 4.3% or so of the library.

SMILES	TAAR1 antagonist	OX1R antag-1	GalR3 antag	TAAR1 agonist	OX1R antag-2	CHO parental Ca
CC(C)(C)OC(=O)N1CCCC(C(=O)Nc2cccc(C(=O)NC3CC3)c2)C1 (stereo not drawn)	-5.2	.	-5.9	3.1	.	.
c1ccc(COc2ccc(-c3cc4nc(NCCCn5ccnc5)ccn4n3)cc2)cc1	53.0*	.	-5.0	14.7	.	.
COc1ccccc1N1C(=O)CC(Nc2ccc(N3CCOCC3)cc2)C1=O (stereo not drawn)	-3.3	71.1*	-1.6	0.8	-18.3	4.8
CC1CCN(C(=O)C(C)Sc2nc(-c3ccccc3)cc(C(F)(F)F)n2)CC1 (stereo not drawn)	12.2	10.5	-5.1	4.9	-30.3	30.3*
COc1cc(C2C3=C(COC3=O)Oc3cc4c(cc32)OCO4)cc(OC)c1OC(C)=O (stereo not drawn)	-5.0	.	-2.5	-0.6	.	.
COCCN(Cc1ccc(C)cc1)C(=O)[C@@H](Cc1ccccc1)NC(=O)[C@H]1O[C@@H](n2ccc(=O)[nH]c2=O)[C@H](O)[C@@H]1O	-32.6	.	-6.3	0.0	.	.
Cc1ccc(S(=O)(=O)Nc2cccc(C(=O)NCC(c3ccc(F)cc3)N3CCOCC3)c2)cc1 (stereo not drawn)	4.2	35.6*	-9.0	13.4	14.6	-16.9
O=C(CSc1nnc(-c2cccs2)o1)N1CCc2ccccc21	25.9	9.8	1.3	2.0	-24.7	-13.7
C=CC[C@@H](Cc1ccc(F)cc1)C(=O)OC[C@H]1CCCN1C(=O)[C@@H](CC=C)CC(=O)N[C@@H](CO)Cc1ccccc1	16.2	7.0	-4.6	10.3	12.4	-25.4
COc1ccc(C(=O)Nc2ccc(OCC(=O)N3CCOCC3)cc2)c(OC)c1OC	-8.9	12.3	-0.4	1.5	-2.6	-9.5
COc1cc(OC)cc(C(=O)NCCN2C(=O)S/C(=C\c3cccs3)C2=O)c1	35.0	35.1*	-3.0	14.7	-6.9	7.3
Nc1ccn(CCCNC2CCN(Cc3ccccc3)CC2)c(=O)n1	-12.4	.	-5.9	3.8	.	.
COc1cc(C2c3[nH]c4ccccc4c3C[C@@H]3C(=O)N(Cc4ccco4)CC(=O)N23)cc(OC)c1OC (stereo partly drawn)	53.2*	11.6	-1.9	30.5	-3.0	-14.8
CCCCCCCCN1C(=O)[C@H](CC(=O)NCCCOC)C[C@@]2(C(=O)OCC)CCCC=C12	-16.1	.	-2.0	-2.0	.	.
O=C1C(=O)c2ccccc2C(O)=C1c1ccccc1F	-30.9	46.3*	-2.4	-1.5	-9.2	-8.3
COc1ccccc1CN1CCCC(CNC(=O)c2cccc3ccccc23)C1 (stereo not drawn)	-13.7	1.3	-10.3	-0.3	-33.6	-19.5
CC(C)CNC(=S)N1CCN(c2nc3ccccc3s2)CC1	18.9	13.7	-5.1	15.3	11.2	71.7*
Cc1cc(C(=O)Nc2ccc(N3CCCC3)c(Cl)c2)ccc1[N+](=O)[O-]	16.8	55.3*	-2.2	1.3	2.7	-2.4
O=c1cc(C(F)(F)F)oc2c1ccc1ccccc12	-8.9	11.1	0.6	3.0	-5.6	-8.1
S=C1NCN(Cc2cccnc2)CN1c1cccc(Cl)c1	-12.5	11.4	-3.7	1.1	-4.3	-1.6
OCCNc1nc(Nc2ccc(Br)cc2)nc2ccccc12	60.4*	20.1	-8.8	65.2*	-11.8	-13.2
COC(CNC(=O)c1ccc2nc3ccccc3c(=O)n2c1)OC	2.7	38.4*	-12.5	1.4	-14.2	-8.9
COc1cc(/C=C2\SC(=S)N(NC(=O)c3ccccc3O)C2=O)ccc1O	30.5	24.7	-10.9	30.8	20.6	35.3*
O=C(COC(=O)[C@@H]1CC(O)CN1S(=O)(=O)c1ccccc1[N+](=O)[O-])c1ccccc1 (stereo partly drawn)	1.8	15.3	-0.8	10.4	-10.5	-15.7
COc1ccc(NC(=O)CN(C)C(=O)c2ccc(S(=O)(=O)Nc3ccccc3F)cc2)cc1	3.3	2.3	-7.0	6.1	-24.5	-22.4
SMILES	TAAR1 antagonist	OX1R antag-1	GalR3 antag	TAAR1 agonist	OX1R antag-2	CHO parental Ca
CCOC(=O)CC(C)(C)/C(C)=N/Nc1ccc([N+](=O)[O-])cc1[N+](=O)[O-]	8.1	54.4*	-5.1	1.1	-2.7	18.8
CSC(=Nc1ccccc1)N=C(SCc1ccccc1)N(C)C	76.6*	.	12.5	10.0	.	.
CC(=O)Nc1sc(/C(C#N)=C\c2cccc(Cl)c2)nc1-c1ccc(C)cc1	52.2*	18.6	-3.5	32.7	32.5	16.0
CC(=O)C(C)n1c(CN2CCN(C(=O)c3ccco3)CC2)nc2c1c(=O)n(C)c(=O)n2C (stereo not drawn)	1.9	2.5	-5.2	-0.1	2.2	-5.3
Cc1ccc(S(=O)(=O)N2CCN(c3ncnc4sccc34)CC2)cc1	28.2	20.6	-4.4	4.0	10.4	37.4*
Cc1ccc(OCCN2C(=O)C(=O)c3cc(C)ccc32)cc1	-18.0	2.0	5.4	-3.2	-16.5	-6.7
O=C(Nc1ccccc1C(=O)Nc1nnc(C(F)(F)F)s1)c1ccccc1	34.1	72.1*	-5.1	6.3	54.0*	59.4*
Cc1c(C(=O)Nc2ccncc2)oc2ccccc12	-9.0	7.8	-3.4	29.3	-26.9	-13.3
NC(=O)c1nsc(C(=O)N(Cc2cccnc2)C(C(=O)NCc2ccccc2)c2ccc(O)cc2)c1N (stereo not drawn)	-10.8	0.7	-0.3	1.7	-10.8	-8.1
CC(=O)Nc1cccc(NC(=O)C2CC(=O)N(CCc3ccc(F)cc3)C2)c1 (stereo not drawn)	-18.3	5.2	-7.1	6.7	-11.3	-4.1
Oc1ccc(CCNc2ncnc3ccc(Cl)cc23)cc1	51.1*	86.3*	-4.7	5.5	43.4*	72.3*
Cc1c(C2(c3c(C)n(C)n(-c4ccccc4)c3=O)C(=O)Nc3ccc(F)cc32)c(=O)n(-c2ccccc2)n1C	-13.0	24.0	0.3	0.9	16.7	6.8
CC(C)c1cc(-c2cc(C(=O)NCc3ccccc3)on2)nc(NCC2CC2)n1	77.0*	1.0	-5.6	68.2*	62.1*	44.2*
COc1ccc(CCNC(=O)c2cc(C(=O)c3cc(C)ccc3O)cn(CCc3ccc(OC)cc3)c2=O)cc1	54.3*	29.1	-6.1	4.1	6.2	-6.3
COc1cccc(NC2=C(NCCO)C(=O)c3ccccc3C2=O)c1	-6.0	45.6*	-8.7	-0.7	-29.1	-15.2
Cn1c(=O)c2[nH]c(Cc3cccc(O)c3)nc2n(C)c1=O	0.1	.	4.7	3.0	.	.
CCCCNC(=S)NNC(=O)C1=NN(c2cc(C)ccc2C)C(=O)CC1	2.7	21.3	-3.3	-1.0	-15.2	-7.6
Cc1nn(CCCC(=O)NCCc2ccccc2)c(=O)c2nn(-c3ccccc3)c(C)c12	-36.2	19.4	1.3	-1.3	-24.2	-24.8
C/C(=N\NC(=O)c1nnn(-c2nonc2N)c1-c1ccc2c(c1)OCO2)c1ccc(F)cc1	-12.2	27.6	-5.0	11.9	27.1	-9.6
Nc1nonc1N/N=C/c1c(O)ccc2ccccc12	17.4	72.4	-2.8	15.6	50.2*	23.5
COc1ccccc1C(=O)NCCn1cc(SCC(=O)Nc2cc(C)on2)c2ccccc21	47.8	41.6*	-6.5	9.4	-2.9	-19.5
